Laboratory results reported in ChEMBL document CHEMBL1143693, “Cancer chemopreventive effects of cycloartane-type and related triterpenoids in in vitro and in vivo models” (J Nat Prod, 2007).
Active and inactive are the calls of the source. The rule behind the calls is not given here.

Columns and labels:
Mus musculus [1] = species on record: Mus musculus; test: Inhibition of TPA-induced skin tumor promotion in ICR mouse assessed as incidence of skin papilloma at 85 nmol after 20 weeks; assay type: functional; conditions: values are per cent of control
Outline: (§1)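 Specific pathogen-free ICR mice, 15 per group, were initiated with DMBA and promoted with TPA, with or without 85 nmol compound. Papilloma incidence and mean papillomas per mouse were recorded up to 20 weeks of promotion. Groups were compared by Student's t-test.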

Mus musculus [2] = species on record: Mus musculus; test: Inhibition of TPA-induced skin tumor promotion in ICR mouse assessed as reduction in number of skin papillomas at 85 nmol; assay type: functional, organism-based; outline: as §1
Human gammaherpesvirus 4 [3] = test: Inhibition of TPA-induced Epstein-Barr virus early antigen activation in Raji cells after 48 hrs; assay type: functional, organism-based; conditions: human gammaherpesvirus 4, Raji
Raji = test: Cell viability of Raji cells at 320 nM; assay type: functional, Homo sapiens
[4] = Scavenging activity against NO generation in human Chang liver cells assessed as inhibition of NOR1-activation at 350 nM relative to NOR1; assay type: functional
Mus musculus [5] = species on record: Mus musculus; test: Inhibition of TPA-induced skin tumor promotion in ICR mouse assessed as incidence of skin papilloma at 85 nmol after 10 weeks; assay type: functional; outline: as §1
Human gammaherpesvirus 4 [6] = test: Inhibition of TPA-induced Epstein-Barr virus early antigen activation assessed as EBV-EA induction in Raji cells at 32 nM after 48 hrs relative to TPA; values are per cent of control; conditions: human gammaherpesvirus 4, Raji
Human gammaherpesvirus 4 [7] = test: Inhibition of TPA-induced Epstein-Barr virus early antigen activation assessed as EBV-EA induction in Raji cells at 320 nM after 48 hrs relative to TPA; values are per cent of control; conditions: human gammaherpesvirus 4, Raji
Human gammaherpesvirus 4 [8] = test: Inhibition of TPA-induced Epstein-Barr virus early antigen activation assessed as EBV-EA induction in Raji cells at 3.2 nM after 48 hrs relative to TPA; values are per cent of control; conditions: human gammaherpesvirus 4, Raji
Human gammaherpesvirus 4 [9] = test: Inhibition of TPA-induced Epstein-Barr virus early antigen activation assessed as EBV-EA induction in Raji cells at 0.32 nM after 48 hrs relative to TPA; values are per cent of control; conditions: human gammaherpesvirus 4, Raji

Structure (SMILES) | response, % of control (Mus musculus [1]) [%] | Activity (Mus musculus [2]) | IC50 (Human gammaherpesvirus 4 [3]) [nM] | Activity (Raji) [%] | Activity [4] | Papilloma incidence % (Mus musculus [5]) [%] | level, % of control at 0.032 µM (Human gammaherpesvirus 4 [6]) [%] | level, % of control at 0.32 µM (Human gammaherpesvirus 4 [7]) [%] | level, % of control at 0.0032 µM (Human gammaherpesvirus 4 [8]) [%] | level, % of control at 0.00032 µM (Human gammaherpesvirus 4 [9]) [%]
COCC(O)(CC[C@@H](C)[C@H]1CC[C@@]2(C)[C@@H]3CC[C@H]4C(C)(C)[C@@H](O)CC[C@@]45C[C@@]35CC[C@]12C)C(C)C (some centres not stated) | 87 | Active | 6.7 | 70 | 2.1 | 27 | 15.2 | 0 | 65.4 | 83.1
CC(C)C(O)(CO)CC[C@@H](C)[C@H]1CC[C@@]2(C)[C@@H]3CC[C@H]4C(C)(C)[C@@H](O)CC[C@@]45C[C@@]35CC[C@]12C (some centres not stated) | 80 | Active | 6.1 | 70 | 2.2 | 20 | 13 | 0 | 63.2 | 81
C=C(C)[C@@H](C)CC[C@@H](C)[C@H]1CC[C@@]2(C)[C@@H]3CC[C@H]4[C@@H](C)C(=O)CC[C@@]45C[C@@]35CC[C@]12C | – | – | 9.9 | 70 | 1.8 | – | 32.4 | 0 | 72.7 | 94.6
C=C(C)C(O)CC[C@@H](C)[C@H]1CC[C@@]2(C)[C@@H]3CC[C@H]4C(C)(C)C(=O)CC[C@@]45C[C@@]35CC[C@]12C (some centres not stated) | – | – | 8.6 | 70 | 2 | – | 21.1 | 0 | 69.7 | 91.2
C=C(C)C(=O)CC[C@@H](C)[C@H]1CC[C@@]2(C)[C@@H]3CC[C@H]4C(C)(C)[C@@H](O)CC[C@@]45C[C@@]35CC[C@]12C | – | – | 9.3 | 70 | 1.4 | – | 25.4 | 1.5 | 73.1 | 97.8
C=C(CC[C@@H](C)[C@H]1CC[C@@]2(C)[C@@H]3CC[C@H]4C(C)(C)[C@@H](OC(=O)/C=C/c5ccc(O)c(OC)c5)CC[C@@]45C[C@@]35CC[C@]12C)C(C)C | – | – | 15.8 | 70 | 1.8 | – | 54.7 | 17.6 | 82 | 100
CC(C)CCC[C@@H](C)C1=CC[C@@]2(C)[C@@H]3CC[C@H]4C(C)(C)[C@@H](O)CC[C@@]45C[C@@]35CC[C@]12C | – | – | 10.1 | 70 | 1.6 | – | 32.1 | 0 | 72.6 | 96.5
CC(C)=CCC[C@@H](C)[C@H]1CC[C@@]2(C)[C@@H]3CC[C@H]4C(C)(C)[C@@H](O)CC[C@@]45C[C@@]35CC[C@]12C [CYCLOARTENOL] | – | – | 8.8 | 70 | 1.6 | – | 25.8 | 0 | 69.9 | 93.5
